From ChEMBL document CHEMBL2439990, “Serendipity in drug-discovery: a new series of 2-(benzyloxy)benzamides as TRPM8 antagonists” (Bioorg Med Chem Lett, 2013)

Legend:
[1] = target: Transient receptor potential cation channel subfamily M member 8 (Homo sapiens, UniProt Q7Z2W7); assay: Inhibition of human TRPM8 (unknown origin) expressed in HEK293 cells assessed as inhibition of WS12-induced Ca2+ elevation by FLIPR assay; assay type: cell-based
Summary of the method: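 IC50 values plus modified Kb values computed from the geometric mean of agonist EC50 and slope. At least three independent experiments.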

[2] = Apparent intrinsic clearance in human liver microsomes; assay type: ADME, Microsome; details: read-out: CLH(app)
[3] = Lipophilicity, log D of the compound at pH 7.4; assay type: physicochemical; details: buffer
[4] = species on record: Rattus norvegicus; assay: Inhibition of rat calcium channel L-site diltiazem binding site at 10 uM
[5] = Half life in DMSO/aqueous buffer assessed as N-(2-(4-(benzyloxy)-3-methoxybenzylamino)ethyl)thiophene-2-carboxamide formation; assay type: physicochemical

SMILES	Kb [1] [nM]	IC50 [1] [nM]	further results
CCN(C(=O)c1cnccc1OCc1ccccc1)[C@@H]1CCC[C@H](N)C1 (racemic)	> 2000		
N[C@H]1CCC[C@@H](N(C(=O)c2ccccc2OCc2ccccc2)C2CC2)C1 (racemic)	2250	2010	
CCN(C(=O)c1ccccc1OCc1ccccc1Cl)[C@@H]1CCC[C@H](N)C1	13	29.9	
CCN(C(=O)c1ccccc1OCc1ccccc1)C1CCNC1 (configuration not stated)	> 5000		
CCN(C(=O)c1ccccc1OCc1ccccc1)C1CCCNC1 (configuration not stated)	4860		
O=C1NC(c2cccc([N+](=O)[O-])c2)=CCN1c1ccccc1O [ICILLIN]			EC50 [1]: 300 nM
CCN(C(=O)c1ccccc1OCc1ccccc1C)[C@@H]1CCC[C@H](N)C1	12.7	15.1	
CCN(C(=O)c1ccccc1OCc1ccccc1F)[C@@H]1CCC[C@H](N)C1	17.8	21.1	microsomal CLint [2]: < 8 µL/min/mg; logD [3]: 0.7
NC1CCN(C(=O)c2ccccc2OCc2ccccc2)C1 (configuration not stated)	> 10000		
CCN(C(=O)c1ccccc1OCc1ccccc1)[C@@H]1CCC[C@H](NC(C)=O)C1 (racemic)	> 5000		
CCN(C(=O)c1ccccc1OCc1ccccc1C#N)C1CCCC(N)C1 (racemic)	1250	1850	
CC(C)N(C(=O)c1ccccc1OCc1ccccc1)[C@@H]1CCC[C@H](N)C1 (racemic)	5130	8780	
CCN(C(=O)c1ccccc1OCc1ccccc1Cl)[C@H]1CCC[C@@H](N)C1	72	85.4	
CCN(C(=O)c1ccccc1OCc1ccccc1)[C@@H]1CCC[C@H](N)C1	56.3	76.2	microsomal CLint [2]: < 8 µL/min/mg; inhibition [4]: 61%; logD [3]: 0.6
CCN(C(=O)c1ccncc1OCc1ccccc1)[C@@H]1CCC[C@H](N)C1 (racemic)	> 2000		
CN(C(=O)c1ccccc1OCc1ccccc1)[C@@H]1CCNC1	> 10000		
CCN(C(=O)c1ccccc1OCc1ccccc1F)[C@H]1CCC[C@@H](N)C1	367	435	
CN(C(=O)c1ccccc1OCc1ccccc1)[C@@H]1CCC[C@H](N)C1 (racemic)	3670	3150	
CCN(C(=O)c1ccccc1OCc1ccccc1)[C@@H]1CC[C@H](N)C1 (racemic)	> 5000		
CCN(C(=O)c1ccccc1-c1ccccc1)[C@@H]1CCC[C@H](N)C1 (racemic)	> 2000		
NN1CCN(C(=O)c2ccccc2OCc2ccccc2)CC1	> 10000		
COc1cc(CN(CCN)C(=O)O[C@@H](C)c2ccccc2)ccc1OCc1ccccc1	7.8		
O=C(c1ccccc1OCc1ccccc1)N1CCNCC1	> 10000		

SMILES	Kb [1] [nM]	IC50 [1] [nM]	further results
CCN(C(=O)c1ccccc1COc1ccccc1)[C@@H]1CCC[C@H](N)C1 (racemic)	280		
N[C@H]1CCC[C@@H](N(CC2CC2)C(=O)c2ccccc2OCc2ccccc2)C1 (racemic)	665	593	
CCN(C(=O)c1ccccc1OCc1ccccc1)C1CCNCC1	> 5000		
CCN(C(=O)c1ccccc1OCc1ccc(C#N)cc1)C1CCCC(N)C1 (racemic)	4590	6780	
CCN(C(=O)c1ccccc1OCc1ccc(Cl)cc1)[C@@H]1CCC[C@H](N)C1	16.1	19.3	microsomal CLint [2]: < 10 µL/min/mg; logD [3]: 1.3
CCN(C(=O)c1ccccc1OCc1cccc(Cl)c1)C1CCCC(N)C1 (racemic)	96.6	96.9	
CCN(C(=O)c1ccccc1OCc1cccc(C#N)c1)C1CCCC(N)C1 (racemic)	491	493	
CCN(C(=O)c1ccccc1OCc1ccccc1)C1CCCC(N)C1 (racemic)	< 100		
CCCCN(C(=O)c1ccccc1OCc1ccccc1)[C@@H]1CCC[C@H](N)C1 (racemic)	1560	1400	
CCN(C(=O)c1ccccc1Cc1ccccc1)[C@@H]1CCC[C@H](N)C1 (racemic)	> 2000		
CCCN(C(=O)c1ccccc1OCc1ccccc1)[C@@H]1CCC[C@H](N)C1 (racemic)	1430	1230	
NCCN(Cc1cccs1)C(=O)c1ccccc1OCc1ccccc1	443	1240	microsomal CLint [2]: 149 µL/min/mg; logD [3]: 1.6
CCN(C(=O)c1ccccc1OCc1ccccc1)[C@H]1CCC[C@@H](N)C1	1130		
CCN(C(=O)c1ccccc1OCc1ccccc1)[C@@H]1CCC[C@@H](N)C1 (racemic)	1400		
CCN(C(=O)c1ccccc1OCc1ccccc1)[C@@H]1CC[C@@H](N)C1 (racemic)	2600		
CCN(C(=O)c1ccccc1OCc1ccccc1C)[C@H]1CCC[C@@H](N)C1	246	291	
COc1ccc(NC(=O)[C@@H]2C[C@H](C)CC[C@H]2C(C)C)cc1 [ACOLTREMON]			EC50 [1]: 40 nM
O=C(c1ccccc1OCc1ccccc1)N1C[C@H]2CNC[C@H]2C1	> 10000		
CCN(C(=O)c1ccccc1OCC(C)C)[C@@H]1CCC[C@H](N)C1 (racemic)	> 2000		
N[C@H]1CCC[C@@H](N(C(=O)c2ccccc2OCc2ccccc2)C2CCC2)C1 (racemic)	794	1360	
CCN(C(=O)c1ccccc1OCc1ccc(Cl)cc1)[C@H]1CCC[C@@H](N)C1	214	254	
CCN(C(=O)c1cccnc1OCc1ccccc1)[C@@H]1CCC[C@H](N)C1 (racemic)	> 2000		
COc1cc(CN(CCN)C(=O)c2cccs2)ccc1OCc1ccccc1	8.4		t1/2 [5]: < 2 h
